Activation factor data for 40 molecules are collected here from PubChem BioAssay AID1136 (Sanford-Burnham Center for Chemical Genomics, 2008).

Out of some 200,000 compounds screened, fewer than 10 were called active.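 Rule for the calls: active = activation factor at least 2 at 20 µM; inactive = the rest.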 These entries were drawn from the full list.

Chain of Alkaline phosphatase, tissue-nonspecific isozyme (Homo sapiens) (P05186 whole entry, looked up): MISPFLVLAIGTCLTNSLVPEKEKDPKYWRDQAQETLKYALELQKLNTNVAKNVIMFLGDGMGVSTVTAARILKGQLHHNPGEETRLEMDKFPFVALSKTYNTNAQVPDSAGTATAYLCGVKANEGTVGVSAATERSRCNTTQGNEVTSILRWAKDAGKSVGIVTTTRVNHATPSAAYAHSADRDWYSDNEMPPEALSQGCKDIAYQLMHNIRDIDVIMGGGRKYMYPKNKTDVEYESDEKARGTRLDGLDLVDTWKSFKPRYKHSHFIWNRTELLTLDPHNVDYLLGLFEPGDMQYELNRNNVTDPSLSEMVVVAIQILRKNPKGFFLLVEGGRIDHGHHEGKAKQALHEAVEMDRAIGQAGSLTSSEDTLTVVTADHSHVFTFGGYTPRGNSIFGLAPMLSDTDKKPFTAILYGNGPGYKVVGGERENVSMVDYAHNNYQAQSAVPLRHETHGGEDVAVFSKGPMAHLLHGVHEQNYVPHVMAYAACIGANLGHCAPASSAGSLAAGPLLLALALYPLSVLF

For this assay, the target named is Alkaline phosphatase, tissue-nonspecific isozyme (Homo sapiens) (UniProt P05186). Nature of the assay: activation of human TNAP, high DEA acceptor – biochemical, luminescence, uHTS, primary screen (AID 1136). The following applies: purified TNAP, CDP-star luminescence, 1 M DEA, 30 min; at 20 µM; stronger effect = higher value; 0 = EDTA background, 1 = DMSO-only activity. The method in brief: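 system = human TNAP | amount = enzyme diluted 1/800 final | reagent = 100 µM CDP-star substrate | signal = luminescent substrate turnover signal | dosing = one dose, 20 µM | benchmarks = EDTA negative control, DMSO positive control | measure = activation factor | timing = 30 min reaction, room temperature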
As for `CN1CCN(c2ccc(NC(=O)c3ccc4c(c3)OCCO4)cc2Cl)CC1`, the activation factor was 1.1 (inactive).

`Cc1nc2sc3c(c2c(=O)n1NC(=O)CCl)CCCC3`: the activation factor is 1 (inactive).

Turning to `CCOc1ccc(C(=O)Nc2nccs2)cc1[N+](=O)[O-]`, the activation factor was 1 (inactive).

For `CCOC(=O)c1sc(=NC(=O)/C=C/c2cccs2)n(C)c1C`, the activation factor was 1 (inactive).

On to `COc1ccc(C(=O)Nc2c(Cl)cc(Cl)cc2C(=O)N2CCC(C)CC2)cc1`, for which the activation factor was 1 (inactive).

`Cc1ccc(S(=O)(=O)N2CCN(C(=O)c3cccs3)CC2)cc1`: the activation factor was 1 (inactive).

As for `Cc1nc2c(C(=O)NCc3cccs3)cnn2c(C)c1Cc1ccc(F)cc1`, the activation factor was 1 (inactive).

Regarding `C/C(=N/OC(=O)c1cccc(C(F)(F)F)c1)c1cnccn1`, the activation factor was 1 (inactive).

On to `O=C(Nc1ccc(C(=O)O)cc1)/C(=C/c1ccc([N+](=O)[O-])cc1)NC(=O)c1ccccc1`, for which the activation factor was 1 (inactive).

Take `CCN(c1ccc(NC(=O)COC(=O)CCc2nc3ccccc3n2-c2ccccc2)cc1)C(C)C`: the activation factor is 1 (inactive).

For the molecule `Cc1ccccc1-c1n[nH]c(=S)n1/N=C/c1ccc(-c2ccccc2Br)o1`, the activation factor is 0.9 (inactive).

As for `O=C(/C=C/c1c(F)cccc1Cl)Nc1nn[nH]n1`, the activation factor is 1 (inactive).

As to `C=CCC1(CC=C)CCCN1C(=O)CC1C(=O)NCCN1Cc1ccccc1OC` (stereo not given), the activation factor was 1 (inactive).

With `O=S(=O)(/N=C(/Nc1ccccc1)c1ccccc1)c1cccs1`, the activation factor was 1 (inactive).

For the molecule `Clc1ccc(CN2CCN(/N=C/c3cccnc3)CC2)cc1`, the activation factor is 1 (inactive).

For `COC(=O)c1ccc(C(NC(=O)OCc2ccccc2)/C(C)=C/[C@@H](C)C(=O)NCc2ccc(OC)c(OC)c2)cc1` (stereo not given in full), the activation factor was 1.1 (inactive).

Consider `O=C(c1ccc(Cl)c([N+](=O)[O-])c1)N1CCN(c2ccccc2)CC1`, for which the activation factor is 1 (inactive).

Turning to `O=C(NCc1cccnc1)c1cccc(-c2cc3ccccc3oc2=O)c1`, the activation factor is 1.1 (inactive).

Regarding `COc1cc(OC)cc(-c2nnc(SCC(=O)Nc3ccc(C(=O)O)cc3)s2)c1`, the activation factor was 1 (inactive).

Take `CN(C)S(=O)(=O)c1cccc(NC(=O)COC(=O)c2cc(=O)[nH]c(=O)[nH]2)c1`: the activation factor was 1 (inactive).

In the case of `CC(=O)c1ccc(NC(=O)c2ccc3c(Cl)c4c(nc3c2)CCCC4)cc1`, the activation factor is 1 (inactive).

With `O=C(CCl)NNc1cccc(Cl)n1`, the activation factor was 1 (inactive).

With `Cc1ccc(C)c2[nH]c(=O)c(CCNC(=O)c3cccs3)cc12`, the activation factor is 1 (inactive).

As for `O=C(/C=C/c1ccc([N+](=O)[O-])cc1)NCCSCc1ccco1`, the activation factor is 1 (inactive).

For `Cc1ccc(S(=O)(=O)NC(=O)COc2ccccc2C)cc1`, the activation factor is 1 (inactive).

As to `Cc1cc(/C=C2/NC(=O)NC2=O)c(C)n1-c1cccnc1`, the activation factor was 1.1 (inactive).

Regarding `CCCCN(CC)CCCNC(=O)c1ccc(CSc2nc3ccncc3[nH]2)cc1`, the activation factor was 1 (inactive).

For `COc1ccc(C(=O)C[n+]2ccc(C)cc2)cc1`, the activation factor is 1.1 (inactive).

For `CCN(CC)C(=O)C(=O)c1cn(CC(=O)NCc2ccc3c(c2)OCO3)c2ccccc12`, the activation factor is 1 (inactive).

Turning to `O=C(CN1CCN(Cc2ccc(F)cc2Cl)C1=O)NCc1cccs1`, the activation factor was 1.1 (inactive).

On to `CC1(C)C2CCC1(C)C(OC(=O)c1ccc(O)cc1)C2` (stereo not given), for which the activation factor is 1.1 (inactive).

Consider `Cc1nc([N+](=O)[O-])nn1C12CC3CC(CC(Br)(C3)C1)C2`, for which the activation factor is 1 (inactive).

Consider `CC1(c2cccc([N+](=O)[O-])c2)CC(C)(C)N(C(=O)c2ccccc2)c2ccccc21` (stereo not given), for which the activation factor was 1 (inactive).

On to `CN(C)/C=C(/C(=O)c1ccccc1)S(=O)(=O)c1ccc(Cl)cc1`, for which the activation factor was 1 (inactive).

In the case of `Cc1cc(C)c(S(=O)(=O)N2CCOCC2)cc1C`, the activation factor is 1 (inactive).

For the molecule `Cc1ccc(CN2CCC(N3CCC(C(=O)NCC4CCCO4)CC3)CC2)o1` (stereo not given), the activation factor was 1 (inactive).

As to `CNC(=S)Nc1ccc([N+](=O)[O-])cc1`, the activation factor is 1 (inactive).

Regarding `COc1ccc(C(=O)CSc2nc(C)cc(C)n2)cc1[N+](=O)[O-]`, the activation factor was 1 (inactive).

As for `CCNc1nc(-c2cc3ccccc3o2)cs1`, the activation factor was 1.1 (inactive).

On to `CCN(CC)c1ccc2c(Nc3ccccc3)c(C=O)c(=O)oc2c1`, for which the activation factor was 1 (inactive).
